# The list is not random: actives were taken first. Their share in the collection is about 3.9%.
# TMEM16A inh = blocks the mouse calcium-activated chloride channel TMEM16A. 310,000 tested, 1.2% active. normalized B-score (activity score, 25-100; higher = stronger inhibition) at 10 µM. HEK293 TMEM16A/YFP iodide influx fluorescence, ionomycin. AID 588511;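 active means ratio plate-corrected score three or more library SD toward inhibition, starting fluorescence score within five deviations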;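 further: score derived from kinetic fluorescence span divided by baseline fluorescence per well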
# CRFBP-R2 block = antagonists of CRF-binding protein/CRF-R2 receptor complex; HEK293 CRF-R2/CRF-BP, CRF-induced calcium fluorescence; inhibition, % at 11.8 µM; 350,000 tested, 0.59% active;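 active means inhibition of the ligand-induced calcium signal above about 50% at the single tested concentration, limit read from the data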
# ANO1 activ = activators or potentiators of mouse TMEM16A chloride channel; 340,000 tested, 0.3% active; HEK293 TMEM16A/YFP-H148Q/I152L, iodide quench fluorescence; active compounds read low; B-score at 10 µM;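 active means fluorescence-ratio B-score plate-corrected deviation score at least 3 library SD below zero, with starting fluorescence score within 5 deviations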;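 further: channel opened by trigger with iodide after compound preincubation; score built on the fluorescence ratio of max minus min over baseline; more negative score means more quench and so TMEM16A activation or potentiation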
# TAAR1 antag = antagonists of human TAAR1; AID 624466; inhibition, % at 3 µM; CHO RD-HGA16 TAAR1, Fluo-8 calcium fluorescence, antagonist; 360,000 tested, 1.5% active; Q96RJ0;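 active means inhibition above a per-plate cutoff, the mean inhibition of test compounds on that plate plus 3 SD, cut at about 49% in these data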;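 further: 0% = DMSO plus EC80 beta-PEA response and 100% = DMSO alone without agonist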
# Target sequence (Q96RJ0 whole entry, looked up): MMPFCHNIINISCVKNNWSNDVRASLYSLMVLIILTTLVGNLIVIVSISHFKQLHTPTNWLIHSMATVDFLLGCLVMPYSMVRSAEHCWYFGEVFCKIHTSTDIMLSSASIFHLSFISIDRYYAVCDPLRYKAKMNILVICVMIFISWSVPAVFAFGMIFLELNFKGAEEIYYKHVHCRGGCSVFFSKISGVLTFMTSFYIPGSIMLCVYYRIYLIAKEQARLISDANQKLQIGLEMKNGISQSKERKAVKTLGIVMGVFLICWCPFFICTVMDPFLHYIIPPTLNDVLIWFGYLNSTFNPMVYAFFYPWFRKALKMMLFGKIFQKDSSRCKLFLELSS
#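 test system = CHO RD-HGA16 cells bearing hTAAR1 | replication = singlicate | controls = DMSO-only wells and EC80 β-PEA-stimulated wells | reagent = EC80 β-phenethylamine stimulus | read-out basis = percent inhibition of PEA-evoked calcium signal, max/basal emission ratio | schedule = seeding 17-24 h prior, 75-min 37 °C, 30-min RT dye loading | signal = kinetic Fluo-8 calcium fluorescence measurement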
# CRFBP-R2 agonist = CRF-BP/CRF-R2 complex agonism; 350,000 tested, 0.46% active; HEK293 CRF-R2/CRF-BP, calcium dye fluorescence (FLIPR); percent of saturating CRF peptide response; AID 588473; activation, % at 13.2 µM;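 active means activation of at least 50%, plus an integration ratio under a set limit after plate pattern correction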;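 further: plate controls were neutral control wells without compound for no effect and CRF at EC100 for full effect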
# TAAR1 ag = agonists of human TAAR1; activation, % at 3 µM; AID 624467; 360,000 tested, 0.99% active; CHO RD-HGA16 TAAR1, Fluo-8 calcium fluorescence; vehicle wells 0%, saturating PEA agonist 100%; Q96RJ0;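 active means activation above the mean activation of all test compounds in the run plus 3 SD, cut at about 38% in these data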
#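 System: CHO RD-HGA16 cells carrying human TAAR1 plus Gα16; Incubation: 17-24 h seeding, 75 min 37 °C dye, 30 min RT; Measured by: Fluo-8 fluorescence, 5 s baseline then 140 s kinetic read; Control set: DMSO and PEA EC100; Replication: single well for each compound.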
# TAAR1 ag confirm = human TAAR1 agonism, confirmed; shares compounds with TAAR1 ag; CHO RD-HGA16 TAAR1, Fluo-8 calcium fluorescence; scaled: DMSO 0%, maximal phenethylamine 100%; activation, % at 3 µM; 2,400 tested, 82% active;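 active means activation above a cutoff set at the run's mean compound activation plus 3 SD, cut at about 39% in these data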
# Ga16 nonsel ag = nonselective agonism, TAAR1 counter-screen. activation, % at 3 µM. shares compounds with TAAR1 ag. CHO-Ga16 parental, Fluo-8 calcium fluorescence; normalized to maximal ATP response, DMSO zero. 2,400 tested, 50% active;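 active means activation above the run cutoff, the mean activation over all tested wells plus 3 SD, cut at about 12% in these data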;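 further: 0% = DMSO wells and 100% = maximal ATP response on the peak over basal ratio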
# TAAR1 desens = human TAAR1 agonist that also desensitizes the receptor | shares compounds with TAAR1 ag | CHO RD-HGA16 hTAAR1, Fluo-8 calcium, beta-PEA response inhibition | inhibition, % at 3 µM | 2,400 tested, 46% active | AID 651951;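 active means inhibition above the run cutoff, the mean inhibition of all test compounds plus 3 SD, cut at about 49% in these data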;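 further: beta-PEA stimulus applied at its EC80; loss of beta-PEA calcium signal after compound pretreatment read as receptor desensitization; 0% = DMSO with beta-PEA at EC80 and 100% = DMSO alone without agonist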
# Ga16 nonsel ant = nonselective Ga16 antagonist in TAAR1 agonist counter-screen. CHO-Ga16 ATP-induced calcium, Fluo-8 fluorescence. inhibition, % at 3 µM. shares compounds with TAAR1 ag. 2,400 tested, 39% active;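 active means inhibition above the plate's mean compound inhibition plus 3 SD, computed per plate, cut at about 22% in these data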;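 further: 0% = EC80 ATP with DMSO and 100% = DMSO wells without ATP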
# Numbers without * were called inactive; i = inactive; . = no result shown.
SMILES,TMEM16A inh,CRFBP-R2 block,ANO1 activ,TAAR1 antag,CRFBP-R2 agonist,TAAR1 ag,TAAR1 ag confirm,Ga16 nonsel ag,TAAR1 desens,Ga16 nonsel ant
O=C(c1cccnc1)N1CCc2ccccc2C1,i,-27.9,i,-5.7,1.9,59.4*,40.3*,1.9,3.1,7.8
O=C(O)/C=C/C(=O)NCCc1ccccc1,i,9.2,i,79.7*,-0.1,117.7*,105.1*,1.2,98.2*,6.2
C=CC[C@@H](CC(=O)N(CCO)Cc1ccccc1)C(=O)N[C@@H](COC(=O)[C@@H](CC=C)Cc1ccc(F)cc1)Cc1ccccc1,.,-1.0,i,24.7,4.2,8.1,.,.,.,.
S=C(NCCc1ccccc1)Nc1c(Cl)cccc1Cl,i,8.6,i,36.5,-1.4,67.6*,78.2*,-0.1,80.1*,8.9
COc1cc(/C=C/C(=O)NC(C)C2CC3CCC2C3)cc(OC)c1OC (stereo unspecified),i,7.4,i,-17.2,-0.1,0.8,.,.,.,.
CCCCCCCCC1CC(C(=O)Nc2ccccc2)C(=O)O1 (stereo unspecified),i,-12.2,i,-31.8,2.8,4.5,.,.,.,.
CCOC(=O)CSc1nc2c(sc(=S)n2-c2ccc(OCC)cc2)c(=O)[nH]1,i,5.2,i,-21.4,0.3,2.2,.,.,.,.
N/C(=N\c1nc(CSc2nnnn2-c2ccccc2)cc(=O)[nH]1)Nc1ccccc1,i,.,.,28.2,.,16.0,.,.,.,.
CCNC(=S)N1CCN(C(=O)C(Cc2ccccc2)NC(C)=O)CC1 (stereo unspecified),i,-12.8,i,19.1,0.8,1.1,.,.,.,.
COc1cc2nc(Nc3ccc(F)cc3)nc(N)c2cc1OC,i,5.7,i,33.0,-1.9,58.6*,54.0*,4.1,40.5,14.5
O=C(Nc1ccc(F)cc1)N1CCc2ccccc2C1,i,-10.5,i,-7.6,-1.0,46.3*,40.8*,1.6,0.4,5.5
COc1ccc(CCNC(=O)/C=C/C(=O)O)cc1,i,7.3,i,30.0,2.4,62.3*,81.3*,2.0,50.4*,5.4
O=C(CSc1n[nH]c(-c2ccccc2)n1)NC(=O)NCc1ccco1,i,-21.7,i,.,-1.8,.,.,1.0,.,-3.6
CC(C)C(=O)NNC(=O)c1csc(-c2cccs2)n1,i,-9.7,i,-16.8,-1.2,1.3,.,.,.,.
O=C(N/N=C/c1ccc(O)cc1O)c1ccc(NC(=O)C2CCCCC2)cc1,i,9.2,i,-9.0,1.2,9.5,.,.,.,.
Cn1c2ccccc2c(=O)c2c(=O)n(C3CCCCC3)c(-c3ccco3)nc21,i,33.2,i,-3.4,99.4*,103.2*,87.2*,62.2*,33.0,24.7*
O=C(COC(=O)c1ccccn1)NCCc1ccc(Cl)cc1,.,-8.5,i,-6.6,0.7,0.0,.,.,.,.
CCOC(=O)[C@]12CCCC=C1N(Cc1ccco1)C(=O)[C@H](CC(=O)NCCCOC)C2,.,.,.,3.9,.,2.1,.,.,.,.
Cc1cccc(CNC(=O)C2CCC(=O)N(C3CC3)C2)c1 (stereo unspecified),i,-8.2,i,-12.0,1.0,0.3,.,.,.,.
CCOC(=O)c1c(-c2cccs2)csc1NC(=O)CN1CCOCC1,i,-17.6,i,28.2,0.4,43.9*,30.5,38.2*,28.7,35.3*
Cc1ccc2oc(C(=O)NC3CCS(=O)(=O)C3)cc(=O)c2c1 (stereo unspecified),i,-18.6,i,-19.5,2.9,1.7,.,.,.,.
CC(=O)N1CCN(c2ccc(NC(=O)C(C)Oc3ccc(Cl)cc3Cl)cc2)CC1 (stereo unspecified),i,2.4,i,2.6,-1.5,10.9,.,.,.,.
CC(=O)C(C(C)=O)c1cc(NS(=O)(=O)c2ccccc2)ccc1NS(=O)(=O)c1ccccc1,i,-96.6,i,42.0,159.6*,101.9*,67.0*,44.4*,49.0*,21.9*
Cc1c(C(=O)N/N=C/c2cccs2)nnn1-c1nonc1N,i,-10.6,i,-12.2,0.7,3.5,.,.,.,.
CC1CCC(NC(=O)c2cccc(S(=O)(=O)NCc3ccccc3)c2)CC1 (stereo unspecified),i,-8.6,i,-12.4,-1.1,0.0,.,.,.,.
SMILES,TMEM16A inh,CRFBP-R2 block,ANO1 activ,TAAR1 antag,CRFBP-R2 agonist,TAAR1 ag,TAAR1 ag confirm,Ga16 nonsel ag,TAAR1 desens,Ga16 nonsel ant
Cn1c(CN2CCCCC2)nc2cc(NS(=O)(=O)c3ccc(Cl)cc3)ccc21,i,-73.3,i,8.8,86.0*,70.2*,76.9*,40.5*,38.8,23.3*
CCCCc1c(-c2ccccc2OC)ncn1CCc1cccc(F)c1,.,.,.,43.1,.,69.2*,65.5*,3.9,74.1*,20.9
Cc1cc(Cl)ccc1NC(=O)CN1CCCC1,i,3.1,i,-11.3,-1.2,1.9,.,.,.,.
CC(=O)Nc1cccc(NC(=O)C(=O)NCC(c2ccco2)N2CCc3ccccc3C2)c1 (stereo unspecified),i,-6.2,i,0.7,-0.4,56.6*,62.9*,10.5,53.5*,30.8*
COc1ccccc1CCn1cnc(Cc2ccccc2)c1C(C)C,.,.,.,48.1,.,54.0*,71.8*,5.9,58.8*,21.8*
CN(CCc1ccccn1)C1CC(=O)N(c2ccc(Cl)cc2)C1=O (stereo unspecified),i,-0.4,i,6.6,-0.5,67.5*,17.1,-0.4,-3.3,1.2
COc1ccccc1CCNC(=O)C(=O)NCC1OCCCN1S(=O)(=O)c1ccc(F)cc1C (stereo unspecified),i,-28.3,i,4.0,-2.9,57.8*,64.2*,3.8,20.5,12.1
CC1C(=O)N2CCCc3cc(S(=O)(=O)NCCc4ccccc4)cc1c32 (stereo unspecified),i,3.1,i,-3.5,0.7,51.5*,66.7*,7.0,24.7,17.2
O=C(CSc1ncnc2scc(-c3ccccc3)c12)N1CCN(c2ccccc2F)CC1,i,15.1,i,20.3,5.5,0.5,.,.,.,.
CC(C)(C)OC(=O)C[C@@H]1C/C=C\C[C@H](CC(=O)N[C@H](CO)Cc2ccccc2)C(=O)N2CCC[C@H]2COC1=O,.,-8.4,i,5.7,7.3,13.3,.,.,.,.
COc1ccc(C(C[N+](=O)[O-])c2c(C)[nH]n(-c3ccccc3)c2=O)cc1 (stereo unspecified),i,-17.8,i,-14.2,2.0,17.5,.,.,.,.

# Screening results: PubChem BioAssay, several laboratories
